Active and inactive are the calls of the source.
How the values were obtained:
Type in all cases: cell-based
[1] = molecular target: T1, Nucleotide-binding oligomerization domain-containing protein 1 (Homo sapiens) (UniProt Q9Y239); assay: Agonist activity at human NOD1 stably expressed in HEK293 cells co-expressing secreted alkaline phosphatase assessed as NF-kappaB induction by liquid handler-assisted reporter gene assay
T1 sequence (whole entry): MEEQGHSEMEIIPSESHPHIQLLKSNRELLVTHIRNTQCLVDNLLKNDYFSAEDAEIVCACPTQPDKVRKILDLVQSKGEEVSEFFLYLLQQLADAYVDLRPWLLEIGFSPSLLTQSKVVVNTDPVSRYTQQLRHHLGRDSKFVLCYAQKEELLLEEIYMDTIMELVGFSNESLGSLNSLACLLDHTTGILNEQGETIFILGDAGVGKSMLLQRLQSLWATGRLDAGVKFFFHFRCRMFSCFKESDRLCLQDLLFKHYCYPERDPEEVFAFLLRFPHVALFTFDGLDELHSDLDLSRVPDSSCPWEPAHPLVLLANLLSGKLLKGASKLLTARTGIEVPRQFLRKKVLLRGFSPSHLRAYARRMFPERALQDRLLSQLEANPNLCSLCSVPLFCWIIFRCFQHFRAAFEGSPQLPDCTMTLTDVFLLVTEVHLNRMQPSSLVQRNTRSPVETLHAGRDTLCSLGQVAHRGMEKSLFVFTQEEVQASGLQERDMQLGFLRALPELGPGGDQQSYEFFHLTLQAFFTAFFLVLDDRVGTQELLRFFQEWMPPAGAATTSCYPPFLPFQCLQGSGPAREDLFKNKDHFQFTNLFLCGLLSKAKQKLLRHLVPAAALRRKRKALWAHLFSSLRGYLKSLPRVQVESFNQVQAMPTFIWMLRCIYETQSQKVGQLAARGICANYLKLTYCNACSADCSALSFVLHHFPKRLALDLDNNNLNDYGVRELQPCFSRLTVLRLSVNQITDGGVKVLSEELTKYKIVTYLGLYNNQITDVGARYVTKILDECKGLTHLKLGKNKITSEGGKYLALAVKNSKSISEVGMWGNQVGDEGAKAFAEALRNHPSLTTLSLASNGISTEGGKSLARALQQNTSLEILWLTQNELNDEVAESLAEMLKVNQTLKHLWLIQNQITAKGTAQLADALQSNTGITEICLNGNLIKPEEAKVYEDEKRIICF
In short: (§1)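 HEK293 reporter cells stably co-transfected with the respective human TLR or NOD receptor plus NF-κB/AP-1-driven secreted alkaline phosphatase, kept in selection medium. About 10^5 cells/ml were incubated with graded concentrations of test compound in 384-well format. Supernatant sAP was read colorimetrically at 620 nm with an alkaline phosphatase-specific chromogen in detection medium.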

[2] = molecular target: Toll-like receptor 2 (Homo sapiens) (UniProt O60603); assay: Agonist activity at human TLR2 stably expressed in HEK293 cells co-expressing secreted alkaline phosphatase assessed as NF-kappaB induction by liquid handler-assisted reporter gene assay; in short: as §1
Chain of Toll-like receptor 2 (Homo sapiens) (O60603 whole entry): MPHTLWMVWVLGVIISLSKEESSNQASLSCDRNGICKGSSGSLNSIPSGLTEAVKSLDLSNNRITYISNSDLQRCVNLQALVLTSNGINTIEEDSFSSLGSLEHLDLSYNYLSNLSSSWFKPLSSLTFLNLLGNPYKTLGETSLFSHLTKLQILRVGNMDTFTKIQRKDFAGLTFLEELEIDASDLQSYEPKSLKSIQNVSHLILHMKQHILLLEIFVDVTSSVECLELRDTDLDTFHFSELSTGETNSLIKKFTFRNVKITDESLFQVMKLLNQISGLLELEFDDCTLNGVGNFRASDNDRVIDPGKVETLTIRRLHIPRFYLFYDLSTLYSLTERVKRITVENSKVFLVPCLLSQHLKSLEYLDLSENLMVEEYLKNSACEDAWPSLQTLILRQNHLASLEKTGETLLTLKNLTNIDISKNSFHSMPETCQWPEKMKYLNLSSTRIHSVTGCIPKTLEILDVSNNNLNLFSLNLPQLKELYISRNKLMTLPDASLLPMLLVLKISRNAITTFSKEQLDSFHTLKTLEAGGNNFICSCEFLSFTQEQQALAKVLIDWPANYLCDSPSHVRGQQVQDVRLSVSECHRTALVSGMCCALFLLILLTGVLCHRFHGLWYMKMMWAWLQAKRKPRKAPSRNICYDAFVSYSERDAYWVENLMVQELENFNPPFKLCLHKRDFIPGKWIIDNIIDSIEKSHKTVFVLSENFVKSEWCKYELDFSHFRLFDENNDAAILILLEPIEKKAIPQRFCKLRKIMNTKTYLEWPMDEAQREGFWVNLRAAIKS

[3] = molecular target: Toll-like receptor 4 (Homo sapiens) (UniProt O00206); assay: Agonist activity at human TLR4 stably expressed in HEK293 cells co-expressing secreted alkaline phosphatase assessed as NF-kappaB induction by liquid handler-assisted reporter gene assay; in short: as §1
Chain of Toll-like receptor 4 (Homo sapiens) (O00206 whole entry): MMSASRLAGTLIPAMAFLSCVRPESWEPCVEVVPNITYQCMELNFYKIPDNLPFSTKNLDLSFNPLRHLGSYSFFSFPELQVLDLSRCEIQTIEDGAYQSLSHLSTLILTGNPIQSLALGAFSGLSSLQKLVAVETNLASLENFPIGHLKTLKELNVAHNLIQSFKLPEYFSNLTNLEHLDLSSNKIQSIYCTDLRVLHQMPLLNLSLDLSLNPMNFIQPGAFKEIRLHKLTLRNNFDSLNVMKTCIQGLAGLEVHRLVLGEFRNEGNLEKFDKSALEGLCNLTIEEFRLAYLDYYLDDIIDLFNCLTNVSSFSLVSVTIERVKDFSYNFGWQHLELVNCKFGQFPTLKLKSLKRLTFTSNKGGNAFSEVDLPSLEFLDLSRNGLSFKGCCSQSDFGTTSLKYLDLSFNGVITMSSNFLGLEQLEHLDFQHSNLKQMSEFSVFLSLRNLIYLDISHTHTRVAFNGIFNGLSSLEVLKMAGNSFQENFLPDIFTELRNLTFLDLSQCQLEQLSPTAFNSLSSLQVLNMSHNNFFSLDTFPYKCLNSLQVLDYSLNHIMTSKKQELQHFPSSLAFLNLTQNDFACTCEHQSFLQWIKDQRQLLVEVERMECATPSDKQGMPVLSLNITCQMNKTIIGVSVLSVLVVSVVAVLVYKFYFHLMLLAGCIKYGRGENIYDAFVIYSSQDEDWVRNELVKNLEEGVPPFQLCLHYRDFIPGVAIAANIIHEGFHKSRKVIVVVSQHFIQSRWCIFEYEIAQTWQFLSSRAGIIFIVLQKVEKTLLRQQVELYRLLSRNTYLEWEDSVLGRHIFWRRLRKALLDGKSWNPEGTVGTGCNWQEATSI

[4] = molecular target: Toll-like receptor 3 (Homo sapiens) (UniProt O15455); assay: Agonist activity at human TLR3 stably expressed in HEK293 cells co-expressing secreted alkaline phosphatase assessed as NF-kappaB induction by liquid handler-assisted reporter gene assay; in short: as §1
Chain of Toll-like receptor 3 (Homo sapiens) (O15455 whole entry): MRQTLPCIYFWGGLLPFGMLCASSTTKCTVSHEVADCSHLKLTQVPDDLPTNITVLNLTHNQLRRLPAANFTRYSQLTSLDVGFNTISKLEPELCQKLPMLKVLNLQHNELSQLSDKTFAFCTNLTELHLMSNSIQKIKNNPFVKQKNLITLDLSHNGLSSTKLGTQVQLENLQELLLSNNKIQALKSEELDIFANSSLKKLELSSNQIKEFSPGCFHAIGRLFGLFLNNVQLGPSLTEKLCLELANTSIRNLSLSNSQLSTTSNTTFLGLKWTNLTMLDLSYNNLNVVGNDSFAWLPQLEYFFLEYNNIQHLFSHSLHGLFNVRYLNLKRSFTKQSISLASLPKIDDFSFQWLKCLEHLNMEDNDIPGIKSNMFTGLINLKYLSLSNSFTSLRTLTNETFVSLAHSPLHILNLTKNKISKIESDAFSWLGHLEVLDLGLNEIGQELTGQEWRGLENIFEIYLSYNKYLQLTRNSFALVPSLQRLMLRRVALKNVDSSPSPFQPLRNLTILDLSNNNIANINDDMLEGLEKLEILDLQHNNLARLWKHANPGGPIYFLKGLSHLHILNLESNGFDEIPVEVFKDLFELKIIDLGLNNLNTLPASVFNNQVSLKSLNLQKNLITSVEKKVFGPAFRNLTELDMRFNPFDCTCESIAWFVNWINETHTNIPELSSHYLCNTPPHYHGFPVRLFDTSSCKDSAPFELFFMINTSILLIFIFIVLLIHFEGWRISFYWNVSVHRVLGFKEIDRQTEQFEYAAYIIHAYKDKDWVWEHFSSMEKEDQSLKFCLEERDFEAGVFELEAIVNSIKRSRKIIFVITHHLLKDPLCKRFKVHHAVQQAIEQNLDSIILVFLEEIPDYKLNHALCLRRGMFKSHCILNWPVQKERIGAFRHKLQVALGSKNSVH

[5] = molecular target: T2, Toll-like receptor 7 (Homo sapiens) (UniProt Q9NYK1); assay: Agonist activity at human TLR7 stably expressed in HEK293 cells co-expressing secreted alkaline phosphatase assessed as NF-kappaB induction by liquid handler-assisted reporter gene assay; in short: as §1
T2 sequence (whole entry): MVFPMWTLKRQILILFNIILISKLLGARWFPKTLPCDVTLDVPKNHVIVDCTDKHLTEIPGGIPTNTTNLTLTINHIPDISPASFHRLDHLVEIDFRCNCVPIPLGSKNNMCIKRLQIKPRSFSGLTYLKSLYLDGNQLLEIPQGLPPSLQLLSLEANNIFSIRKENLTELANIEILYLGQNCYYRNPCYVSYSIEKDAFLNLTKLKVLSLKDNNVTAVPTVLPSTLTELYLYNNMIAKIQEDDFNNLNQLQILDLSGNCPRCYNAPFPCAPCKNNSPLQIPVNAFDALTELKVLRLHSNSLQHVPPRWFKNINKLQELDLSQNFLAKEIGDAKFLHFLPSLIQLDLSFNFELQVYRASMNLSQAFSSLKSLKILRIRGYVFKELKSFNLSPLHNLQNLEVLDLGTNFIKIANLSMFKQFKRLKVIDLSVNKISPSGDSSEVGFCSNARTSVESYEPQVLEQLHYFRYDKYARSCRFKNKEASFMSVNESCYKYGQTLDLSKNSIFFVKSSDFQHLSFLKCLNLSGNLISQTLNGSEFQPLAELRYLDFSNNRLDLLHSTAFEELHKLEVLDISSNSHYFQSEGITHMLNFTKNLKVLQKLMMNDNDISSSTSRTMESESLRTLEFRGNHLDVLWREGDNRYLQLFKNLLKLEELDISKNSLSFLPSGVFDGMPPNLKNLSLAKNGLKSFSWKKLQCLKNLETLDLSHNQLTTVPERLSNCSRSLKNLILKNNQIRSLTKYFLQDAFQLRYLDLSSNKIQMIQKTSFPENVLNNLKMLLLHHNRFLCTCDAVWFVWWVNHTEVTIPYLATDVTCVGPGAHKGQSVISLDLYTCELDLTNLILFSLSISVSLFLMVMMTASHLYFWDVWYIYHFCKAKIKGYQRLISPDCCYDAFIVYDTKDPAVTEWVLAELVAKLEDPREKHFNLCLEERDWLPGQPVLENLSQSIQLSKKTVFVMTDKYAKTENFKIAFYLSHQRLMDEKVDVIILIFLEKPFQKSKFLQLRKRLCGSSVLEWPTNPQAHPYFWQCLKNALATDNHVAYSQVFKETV

[6] = molecular target: Nucleotide-binding oligomerization domain-containing protein 2 (Homo sapiens, UniProt Q9HC29); assay: Agonist activity at human NOD2 stably expressed in HEK293 cells co-expressing secreted alkaline phosphatase assessed as NF-kappaB induction by liquid handler-assisted reporter gene assay; in short: as §1
Chain of Nucleotide-binding oligomerization domain-containing protein 2 (Q9HC29 whole entry, the tested form may be a part): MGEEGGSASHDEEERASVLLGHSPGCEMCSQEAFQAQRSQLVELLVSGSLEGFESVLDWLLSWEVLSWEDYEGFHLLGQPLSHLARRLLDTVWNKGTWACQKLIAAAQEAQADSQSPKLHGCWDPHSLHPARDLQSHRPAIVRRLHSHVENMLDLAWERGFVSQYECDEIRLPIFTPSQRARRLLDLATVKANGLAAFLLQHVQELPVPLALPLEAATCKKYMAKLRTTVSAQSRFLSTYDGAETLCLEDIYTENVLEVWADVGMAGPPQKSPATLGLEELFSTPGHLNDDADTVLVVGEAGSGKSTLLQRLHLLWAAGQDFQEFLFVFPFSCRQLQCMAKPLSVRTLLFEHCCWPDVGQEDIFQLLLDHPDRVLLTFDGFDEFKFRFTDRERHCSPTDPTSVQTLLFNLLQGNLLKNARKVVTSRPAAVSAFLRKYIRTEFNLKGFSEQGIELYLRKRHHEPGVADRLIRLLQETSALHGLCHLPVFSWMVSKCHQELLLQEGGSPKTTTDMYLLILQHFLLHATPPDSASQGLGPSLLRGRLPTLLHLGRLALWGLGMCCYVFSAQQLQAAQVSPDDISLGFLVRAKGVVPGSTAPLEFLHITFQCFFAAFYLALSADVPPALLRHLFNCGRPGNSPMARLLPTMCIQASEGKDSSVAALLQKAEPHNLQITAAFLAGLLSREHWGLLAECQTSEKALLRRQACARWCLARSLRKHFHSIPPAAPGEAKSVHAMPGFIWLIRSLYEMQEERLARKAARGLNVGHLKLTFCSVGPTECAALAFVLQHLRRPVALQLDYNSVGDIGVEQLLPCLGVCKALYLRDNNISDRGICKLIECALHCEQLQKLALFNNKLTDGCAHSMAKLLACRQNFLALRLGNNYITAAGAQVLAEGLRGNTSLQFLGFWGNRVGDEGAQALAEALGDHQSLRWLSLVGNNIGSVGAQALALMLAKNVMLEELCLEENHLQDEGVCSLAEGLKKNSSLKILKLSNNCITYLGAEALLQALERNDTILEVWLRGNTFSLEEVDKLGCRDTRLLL

[7] = molecular target: Toll-like receptor 5 (Homo sapiens) (UniProt O60602); assay: Agonist activity at human TLR5 stably expressed in HEK293 cells co-expressing secreted alkaline phosphatase assessed as NF-kappaB induction by liquid handler-assisted reporter gene assay; in short: as §1
Chain of Toll-like receptor 5 (Homo sapiens) (O60602 whole entry): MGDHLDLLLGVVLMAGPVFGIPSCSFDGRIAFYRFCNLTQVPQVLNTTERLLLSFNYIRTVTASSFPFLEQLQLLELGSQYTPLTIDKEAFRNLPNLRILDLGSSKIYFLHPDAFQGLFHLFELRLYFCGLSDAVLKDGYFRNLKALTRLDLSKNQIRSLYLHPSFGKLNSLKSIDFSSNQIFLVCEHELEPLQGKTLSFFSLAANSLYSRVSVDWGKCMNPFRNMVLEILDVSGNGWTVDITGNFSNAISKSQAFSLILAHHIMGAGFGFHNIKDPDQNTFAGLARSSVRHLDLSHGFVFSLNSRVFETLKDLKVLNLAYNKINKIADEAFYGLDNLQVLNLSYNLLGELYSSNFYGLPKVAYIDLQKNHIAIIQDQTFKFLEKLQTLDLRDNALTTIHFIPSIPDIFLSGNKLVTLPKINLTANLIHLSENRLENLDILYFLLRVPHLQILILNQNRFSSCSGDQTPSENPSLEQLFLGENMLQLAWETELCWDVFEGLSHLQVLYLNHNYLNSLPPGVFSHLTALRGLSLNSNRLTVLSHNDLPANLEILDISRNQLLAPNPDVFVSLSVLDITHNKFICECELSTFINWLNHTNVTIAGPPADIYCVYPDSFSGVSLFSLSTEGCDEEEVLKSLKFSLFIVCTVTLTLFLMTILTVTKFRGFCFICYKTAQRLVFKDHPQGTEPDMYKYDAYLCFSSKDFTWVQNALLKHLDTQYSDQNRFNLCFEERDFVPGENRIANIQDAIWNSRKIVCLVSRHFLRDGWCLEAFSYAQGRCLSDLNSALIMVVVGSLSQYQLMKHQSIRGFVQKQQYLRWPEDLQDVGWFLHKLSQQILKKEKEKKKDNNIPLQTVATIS

[8] = molecular target: T3, Toll-like receptor 9 (Homo sapiens) (UniProt Q9NR96); assay: Agonist activity at human TLR9 stably expressed in HEK293 cells co-expressing secreted alkaline phosphatase assessed as NF-kappaB induction by liquid handler-assisted reporter gene assay; in short: as §1
T3 sequence (whole entry): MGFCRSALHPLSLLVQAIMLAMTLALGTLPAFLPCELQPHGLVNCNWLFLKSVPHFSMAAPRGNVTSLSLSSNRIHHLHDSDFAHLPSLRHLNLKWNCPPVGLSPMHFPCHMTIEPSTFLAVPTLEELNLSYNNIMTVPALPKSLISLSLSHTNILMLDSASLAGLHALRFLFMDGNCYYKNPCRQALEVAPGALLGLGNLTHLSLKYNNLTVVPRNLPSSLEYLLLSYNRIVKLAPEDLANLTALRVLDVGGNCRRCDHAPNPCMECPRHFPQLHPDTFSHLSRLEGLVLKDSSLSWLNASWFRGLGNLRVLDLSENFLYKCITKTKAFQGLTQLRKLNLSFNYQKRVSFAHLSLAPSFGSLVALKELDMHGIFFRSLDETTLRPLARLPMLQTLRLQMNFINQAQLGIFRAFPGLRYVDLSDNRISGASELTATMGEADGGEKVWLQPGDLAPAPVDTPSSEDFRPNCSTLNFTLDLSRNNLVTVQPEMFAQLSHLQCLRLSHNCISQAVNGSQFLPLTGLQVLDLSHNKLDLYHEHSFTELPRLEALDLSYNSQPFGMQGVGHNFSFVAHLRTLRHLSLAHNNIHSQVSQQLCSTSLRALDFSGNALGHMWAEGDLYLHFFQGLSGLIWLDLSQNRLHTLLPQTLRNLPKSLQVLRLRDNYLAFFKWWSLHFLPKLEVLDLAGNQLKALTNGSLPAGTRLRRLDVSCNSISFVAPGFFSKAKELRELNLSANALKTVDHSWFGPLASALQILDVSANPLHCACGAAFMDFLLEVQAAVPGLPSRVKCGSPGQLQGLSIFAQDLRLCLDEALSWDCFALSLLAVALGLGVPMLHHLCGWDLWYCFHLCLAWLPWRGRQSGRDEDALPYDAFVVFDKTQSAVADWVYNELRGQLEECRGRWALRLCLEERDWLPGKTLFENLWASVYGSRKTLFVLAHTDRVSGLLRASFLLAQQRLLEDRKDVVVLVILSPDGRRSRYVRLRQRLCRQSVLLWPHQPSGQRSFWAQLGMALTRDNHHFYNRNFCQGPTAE

Measured: Activity

CCCCCn1c(N)nc2c(OC)cccc21
inactive: [1] | [2] | [3] | [4] | [5] | [6] | [7] | [8]

CCCCn1c(N)nc2ccccc21
inactive: [1] | [2] | [3] | [4] | [5] | [6] | [7] | [8]

Reference: ChEMBL document CHEMBL3352666, “Human Toll-like receptor 8-selective agonistic activities in 1-alkyl-1H-benzimidazol-2-amines” (J Med Chem, 2014)
